Experimental data taken from ChEMBL document CHEMBL4330063, “New naphthopyran analogues of LY290181 as potential tumor vascular-disrupting agents” (Eur J Med Chem, 2019).
Active and inactive are the calls of the source. The calls are words filed in the database; no cut-off is given here.

How the values were obtained:
PANC-1 = experiment: Antiproliferative activity against human PANC1 cells after 72 hrs by MTT assay; format: functional, cell-based; conditions: PANC-1, 72 h
Method in brief: (§1)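 MTT read-out after 72 h of continuous exposure. Viability is expressed as percentage of viable cells relative to untreated controls. IC50 comes from dose-response curves. Values are means±SD of four independent experiments (two for some entries). DMSO was below 1%, with vehicle controls at equal DMSO. Precipitation was excluded spectrometrically and microscopically.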

[1] = Antiproliferative activity against human A2780cis cells after 72 hrs by SRB assay; format: functional, cell-based
Method in brief: (§2)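 Ovarian A2780 and cisplatin-resistant A2780cis cells were exposed for 72 h and stained with SRB. IC50 comes from dose-response curves, as means±SD of three independent experiments. Final DMSO was below 1%, with matched vehicle controls.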

A2780 [2] = experiment: Antiproliferative activity against human A2780 cells after 72 hrs by SRB assay; format: functional, cell-based; conditions: A2780, 72 h; method in brief: as §2
518A2 [3] = experiment: Antiproliferative activity against human 518A2 cells after 72 hrs by MTT assay; format: functional, cell-based; conditions: for IC50: 518A2, 72 h; method in brief: as §1
[4] = Antiproliferative activity against human MCF7/Topo cells after 72 hrs by MTT assay; format: functional, cell-based; method in brief: as §1
HT-29 [5] = experiment: Antiproliferative activity against human HT-29 cells after 72 hrs by MTT assay; format: functional, cell-based; conditions: HT-29, 72 h; method in brief: as §1
EA.hy 926 [6] = experiment: Antiproliferative activity against human EAhy926 cells after 72 hrs by MTT assay; format: functional, cell-based; conditions: EA.hy 926, 72 h; method in brief: as §1
[7] = Antiproliferative activity against human KB-V1/Vbl cells after 72 hrs by MTT assay; format: functional, cell-based; method in brief: as §1
HCT-116 = experiment: Antiproliferative activity against human HCT116 cells after 72 hrs by MTT assay; format: functional, cell-based; conditions: HCT-116, 72 h; method in brief: as §1
DLD-1 = experiment: Antiproliferative activity against human DLD1 cells after 72 hrs by MTT assay; format: functional, cell-based; conditions: DLD-1, 72 h; method in brief: as §1
[8] = Solubility in tween80/ethanol (1:1) solution; format: physicochemical
HT-29 [9] = experiment: Cell cycle arrest in human HT-29 cells assessed as accumulation of cells at G2/M phase at 350 nM after 24 hrs by propidium iodide staining-based flow cytometric analysis (reference value: 11.4 +/- 1.4%); format: functional
HT-29 [10] = experiment: Cell cycle arrest in human HT-29 cells assessed as accumulation of cells at G1 phase at 100 nM after 24 hrs by propidium iodide staining-based flow cytometric analysis (reference value: 75.1 +/- 1.1%); format: functional
HT-29 [11] = experiment: Cell cycle arrest in human HT-29 cells assessed as accumulation of cells at S phase at 100 nM after 24 hrs by propidium iodide staining-based flow cytometric analysis (reference value: 12.3 +/- 0.4%); format: functional
Chorioallantoic membrane [12] = experiment: Antiangiogenic activity in Leghorn chicken embryo chorioallantoic membrane assessed as reduction in diameter of main blood vessel at 5 nmol after 24 hrs by light microscopic analysis; format: functional, tissue-based; conditions: Gallus gallus
Method in brief: (§3)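 Fertilized chicken eggs, CAM assay. Compound was applied topically into a small silicon foil ring placed on the CAM. The membrane and its extraembryonal blood vessels were monitored over 24 h, with observations at 6 h and 24 h post application.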

518A2 [13] = experiment: Induction of apoptosis in human 518A2 cells assessed as accumulation at subG1 phase; format: functional, cell-based
Chorioallantoic membrane [14] = experiment: Antiangiogenic activity in Leghorn chicken embryo chorioallantoic membrane assessed as induction of hemorrhages at 5 nmol after 24 hrs by light microscopic analysis; format: functional, tissue-based; conditions: Gallus gallus; method in brief: as §3
HT-29 [15] = experiment: Cell cycle arrest in human HT-29 cells assessed as accumulation of cells at G2/M phase at 250 nM after 24 hrs by propidium iodide staining-based flow cytometric analysis (reference value: 11.4 +/- 1.4%); format: functional
HT-29 [16] = experiment: Cell cycle arrest in human HT-29 cells assessed as accumulation of cells at G2/M phase after 24 hrs by propidium iodide staining-based flow cytometric analysis; format: functional
HT-29 [17] = experiment: Cell cycle arrest in human HT-29 cells assessed as accumulation of cells at sub G1 phase at 100 nM after 24 hrs by propidium iodide staining-based flow cytometric analysis (reference value: 1.2 +/- 0.3%); format: functional
HT-29 [18] = experiment: Cell cycle arrest in human HT-29 cells assessed as accumulation of cells at G1 phase at 350 nM after 24 hrs by propidium iodide staining-based flow cytometric analysis (reference value: 75.1 +/- 1.1%); format: functional
Chorioallantoic membrane [19] = experiment: Antiangiogenic activity in Leghorn chicken embryo chorioallantoic membrane assessed as disruption of smaller blood vessels at 5 nmol after 24 hrs by light microscopic analysis; format: functional, tissue-based; conditions: Gallus gallus; method in brief: as §3
Chorioallantoic membrane [20] = experiment: Antiangiogenic activity in Leghorn chicken embryo chorioallantoic membrane assessed as reduction in blood vessel area at 5 nmol after 6 hrs by light microscopic analysis relative to control; format: functional, tissue-based; design: scale not given: the % may be the effect or the level left; conditions: Gallus gallus
Method in brief: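 The CAM assay was run with topical application into a silicon foil ring atop the CAM of fertilized chicken eggs. Area covered by blood vessels was quantified by fractal analysis relative to control.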

518A2 [21] = experiment: Induction of cell cycle arrest in human 518A2 cells; format: functional, cell-based
HT-29 [22] = experiment: Cell cycle arrest in human HT-29 cells assessed as accumulation of cells at sub G1 phase at 250 nM after 24 hrs by propidium iodide staining-based flow cytometric analysis (reference value: 1.2 +/- 0.3%); format: functional
HT-29 [23] = experiment: Cell cycle arrest in human HT-29 cells assessed as accumulation of cells at S phase at 250 nM after 24 hrs by propidium iodide staining-based flow cytometric analysis (reference value: 12.3 +/- 0.4%); format: functional
Chorioallantoic membrane [24] = experiment: Antiangiogenic activity in Leghorn chicken embryo chorioallantoic membrane assessed as induction of hemorrhages at 5 nmol after 6 hrs by light microscopic analysis; format: functional, tissue-based; conditions: Gallus gallus; method in brief: as §3
Chorioallantoic membrane [25] = experiment: Antiangiogenic activity in Leghorn chicken embryo chorioallantoic membrane assessed as disruption of smaller blood vessels at 5 nmol after 6 hrs by light microscopic analysis; format: functional, tissue-based; conditions: Gallus gallus; method in brief: as §3
HT-29 [26] = experiment: Cell cycle arrest in human HT-29 cells assessed as accumulation of cells at G1 phase at 250 nM after 24 hrs by propidium iodide staining-based flow cytometric analysis (reference value: 75.1 +/- 1.1%); format: functional
HT-29 [27] = experiment: Cell cycle arrest in human HT-29 cells assessed as accumulation of cells at S phase at 350 nM after 24 hrs by propidium iodide staining-based flow cytometric analysis (reference value: 12.3 +/- 0.4%); format: functional
HT-29 [28] = experiment: Cell cycle arrest in human HT-29 cells assessed as accumulation of cells at G2/M phase at 100 nM after 24 hrs by propidium iodide staining-based flow cytometric analysis (reference value: 11.4 +/- 1.4%); format: functional
Chorioallantoic membrane [29] = experiment: Antiangiogenic activity in Leghorn chicken embryo chorioallantoic membrane assessed as effect on blood vessel length at 5 nmol after 6 hrs by light microscopic analysis; format: functional, tissue-based; conditions: Gallus gallus; method in brief: as §3
HT-29 [30] = experiment: Cell cycle arrest in human HT-29 cells assessed as accumulation of cells at sub G1 phase at 350 nM after 24 hrs by propidium iodide staining-based flow cytometric analysis (reference value: 1.2 +/- 0.3%); format: functional
Tubulin (Homo sapiens) = Tubulin (Homo sapiens) (UniProt P68371+Q9H4B7+P0DPH7+P68366+Q13509+Q71U36+P04350+Q3ZCM7+P07437+P68363+Q9BQE3+Q6PEY2+Q13885+Q9BVA1+Q9BUF5); experiment: Induction of microtubule disruption in human 518A2 cells at 100 nM after 3 hrs by DAPI staining-based fluorescence microscopic analysis; format: cell-based
Method in brief: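 Microtubule organization in 518A2 melanoma cells was checked by tubulin immunofluorescence staining after 3 h exposure to 100 nM, with DAPI as the nuclear counterstain. Images come from two independent experiments.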

518A2 [31] = experiment: Antimigratory activity against human 518A2 cells at 50 nM after 48 hrs by wound healing assay; format: functional, cell-based
A2780 [32] = experiment: Antivascular activity against human A2780 cells xenografted in nude mouse assessed as tumor discoloration at 200 mg/kg administered on every other day and measured after 24 hrs; format: functional, organism-based; conditions: in the assay text read “administered as single dose” for “administered on every other day”
Method in brief: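 Mice bore A2780 tumor xenografts. Compound was formulated in tween80/ethanol (1:1) and injected as single doses. Tumors were inspected for discoloration as a sign of vascular disruption, and treated tumors were examined histologically for hemorrhage and necrosis.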

EA.hy 926 [33] = experiment: Cytotoxicity against human EAhy926 cells at 100 nM after 24 hrs by MTT assay relative to control; format: cell-based; conditions: ea.hy 926, 24 h, 0.1 µM
518A2 [34] = experiment: Induction of apoptosis in human 518A2 cells at 100 nM after 24 hrs by TUNEL assay relative to control; format: functional
EA.hy 926 [35] = experiment: Antiangiogenic activity against human EAhy926 cells assessed as inhibition of tube formation on matrigel at 100 nM after 24 hrs by light microscopic analysis; format: functional, cell-based
Method in brief: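 Ea.Hy926 endothelial hybrid cells were seeded on matrigel with compound and examined for tubular/cord-like network formation versus untreated controls. Viability under the same conditions was checked in parallel by MTT to exclude cytotoxic effects.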

518A2 [36] = experiment: Effect on F-actin in human 518A2 cells assessed as thick stress fibers formation at 100 nM after 3 hrs by DAPI staining-based fluorescence microscopic analysis; format: cell-based
Method in brief: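 518A2 melanoma cells were treated with 100 nM for 3 h. Filamentous actin was fluorescence-labelled, nuclei were counterstained with DAPI, and the cells were imaged by fluorescence microscopy. Images come from two independent experiments.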

SMILES | IC50 (PANC-1) [nM] | IC50 [1] [nM] | IC50 (A2780 [2]) [nM] | Activity (518A2 [3]) | IC50 (518A2 [3]) [nM] | IC50 [4] [nM] | IC50 (HT-29 [5]) [nM] | IC50 (EA.hy 926 [6]) [nM] | IC50 [7] [nM] | IC50 (HCT-116) [nM] | IC50 (DLD-1) [nM] | Activity (HT-29 [9]) [%] | Activity (HT-29 [10]) [%] | Activity (HT-29 [11]) [%] | Activity (Chorioallantoic membrane [12]) | Activity (Chorioallantoic membrane [14]) | Activity (HT-29 [15]) [%] | Activity (HT-29 [17]) [%] | Activity (HT-29 [18]) [%] | Activity (Chorioallantoic membrane [19]) | further results
COc1c(Cl)cc(C2C(C#N)=C(N)Oc3c2ccc2ccccc32)cc1Cl (stereo unspecified) | 27.9 | 19.2 | 16.7 | Dose-dependent effect | 44.6 | 29.9 | 103 | 32.6 | 30.2 | 69.2 | 59 |  |  |  |  |  |  |  |  |  | solubility [8]: Insoluble
N#CC1=C(N)Oc2c(cc(Cl)c3ccccc23)C1c1cccc([N+](=O)[O-])c1 (stereo unspecified) | 65.9 | 46 | 61.1 | Dose-dependent effect | 225 | 88.5 | 209 | 90.8 | 73.3 | 112 | 22.3 | 73.5 | 55.8 | 23.6 | Active | inactive | 17.7 | 2 | 14.8 | inactive | Activity (518A2 [13]): Active; Activity (HT-29 [16]): Dose-dependent effect; Activity (Chorioallantoic membrane [20]): 74%; Activity (518A2 [21]): inactive; Activity (HT-29 [22]): 17.6%; Activity (HT-29 [23]): 11.3%; Activity (Chorioallantoic membrane [24]): Active; Activity (Chorioallantoic membrane [25]): Active; Activity (HT-29 [26]): 53.5%; Activity (HT-29 [27]): 5.2%; Activity (HT-29 [28]): 18.6%; Activity (Chorioallantoic membrane [29]): inactive; Activity (HT-29 [30]): 6.6%
N#CC1=C(N)Oc2c(ccc3ccccc23)C1c1cccc(C#N)c1 (stereo unspecified) | < 0.1 | 17.9 | 14.8 | Dose-dependent effect | < 0.1 | 0.41 | 110 | 4.3 | < 0.1 |  | 2.6 | 13.3 | 51 | 25.1 | Active | inactive | 10.1 | 4.2 | 60.5 | inactive | Activity (Tubulin (Homo sapiens)): Active; Activity (518A2 [31]): Active; Activity (A2780 [32]): inactive; Activity (EA.hy 926 [33]): > 68%; Activity (Chorioallantoic membrane [20]): 56%; Activity (HT-29 [22]): 11.8%; Activity (518A2 [34]): 69.4%; Activity (HT-29 [23]): 18.5%; Activity (Chorioallantoic membrane [24]): Active; Activity (Chorioallantoic membrane [25]): Active; Activity (HT-29 [26]): 59.6%; Activity (HT-29 [27]): 15.6%; Activity (EA.hy 926 [35]): Active; Activity (HT-29 [28]): 19.7%; Activity (518A2 [36]): Active; Activity (Chorioallantoic membrane [29]): Active; Activity (HT-29 [30]): 10.6%
